Experimental data pooled from the literature.
Protocols differ between the studies behind these lines.
Target: Serine/threonine-protein kinase 26 (STK26, Homo sapiens, UniProt Q9P289)

SMILES | observed | method | concentration | remaining binding [%]
CN([C@@H]1CCc2c(CC(=O)O)c3ccccc3n2C1)S(=O)(=O)c1ccc(F)cc1 | cell-free assay | competition with immobilised ligand | 1 µM | 79
O=C(c1ccc(Nc2ncc(Cl)c(-c3ccc(Cl)s3)n2)cc1)N1CCC(N2CCCC2)CC1 | binding | competition with immobilised ligand | 1 µM | 30
CCC(=O)N[C@@H]1CC[C@H](C(=O)N(C)c2ccc(-c3nc4ccccc4o3)cc2)C1 | cell-free assay | competition with immobilised ligand | 1 µM | 77
C=CC(=O)N1CCC(C(=O)NCC(=O)N2CCN(c3nc(-c4cnc(N)nc4C(F)F)nc(N4CCOCC4)n3)CC2)CC1 | binding | competition with immobilised ligand | 1 µM | 100
O=C(Nc1c[nH]nc1C(=O)NC1CCNCC1)c1cc(F)cc(F)c1 | binding | competition with immobilised ligand | 1 µM | 68
CS(=O)(=O)N1CCCC(NC(=O)[C@H](CCC2CCCCC2)NC(=O)c2ccc(CNC(=O)c3cnc4ccccn34)cc2)C1 (some centres unmarked) | cell-free assay | competition with immobilised ligand | 0.1 µM | 100
C[C@@H](c1ccc(-n2cnc3c(N)ncnc32)cc1)N1CCc2nn(C)c(Cc3ccccc3)c2C1=O | binding | competition with immobilised ligand | 0.1 µM | 88
COc1cnc(Nc2cccc(S(N)(=O)=O)c2)nc1N1CCN(c2ccccc2)CC1 | binding | competition with immobilised ligand | 1 µM | 78
CN1CCN(c2ccc(Nc3nccc(-c4cccc([N+](=O)[O-])c4)n3)cc2C(F)(F)F)CC1 | binding |  | 10 µM | 33
c1cncc(-c2cccc(Nc3nccc(NC4CCCCC4)n3)c2)c1 | binding | competition with immobilised ligand | 10 µM | 83
O=C(c1ccc(Nc2ncc(Cl)c(-c3cc4ccccc4s3)n2)cc1)N1CCC(N2CCCC2)CC1 | binding | competition with immobilised ligand | 1 µM | 66
O=C(Nc1cccnn1)N1CCC(=Cc2cccc(Oc3ccc(C(F)(F)F)cn3)c2)CC1 | cell-free assay | competition with immobilised ligand | 1 µM | 100
O=C(NCCCN1CCOCC1)c1ccc(Nc2ncc(Cl)c(-c3ccc(Cl)s3)n2)cc1 | binding | competition with immobilised ligand | 1 µM | 16
CCN1CCN(Cc2ccc(C(=O)Nc3ccc(C)c(Oc4ccc5c(c4)CC(=O)N5)c3)cc2C(F)(F)F)CC1 | binding | competition with immobilised ligand | 1 µM | 100
